Reference: the EternaBench riboswitch data

Tested on: MS2 coat protein
Assay: apparent Kd, MS2 coat protein; higher = weaker binding; RNA-MaP array; FMN 200 µM where present
In short: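 Two titrations, one without ligand and one with constant ligand, were run with SNAP-549-labelled MS2 coat protein from 0.7 or 1.5 nM, doubling to 3 µM. The targets were designs transcribed by stalled E. coli RNA polymerase on Illumina sequencing-chip clusters, in 100 mM Tris-HCl pH 7.5, 80 mM KCl, 4 mM MgCl2, BSA, DTT, yeast tRNA and Tween-20. The apparent Kd is the median of filtered per-cluster binding-curve fits, with green signal normalised to red-channel RNA signal and control-cluster median Fmax.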

[1] = designed as: ON switch for flavin mononucleotide, no ligand
[2] = ligand present: flavin mononucleotide, designed as: ON switch for flavin mononucleotide
[3] = designed as: OFF switch for flavin mononucleotide, no ligand
[4] = ligand present: flavin mononucleotide, designed as: OFF switch for flavin mononucleotide

Sequence | apparent Kd [1] | apparent Kd [2] | apparent Kd [3] | apparent Kd [4]
CCACGUCACAUUAACAUGAGGAUCACCCAUGUCAAAAGACAUGAGGAUAUGCAUCCUAAUUGGAUGCAGAAGGCAUGGACGUGG | 475 nM | 36.1 nM | – | –
UAUAUUUUUAUAGGAUAUGGAUAUGAUGCAUAUCCAGAAGGGUGAAUAUAAUAUUUUCUGUACAUGAGGAUCACCCAUGUUUAU | 235 nM | 72.2 nM | – | –
UGAAACUACGAGAAGGACAUGUGGUCCUUCAGUUACAUGAGGAUCACCCAUGUAGGAUAUCGUAGUUUCAGGAUCGUGAGAUCC | – | – | 32.8 nM | 11.7 nM
AAAAAGUCAGGAUAUGCGAAGGCGUCUGAUAGACGAGGCUAGCAGAAGGGACAUGAGGAUCACCCAUGUAAAGA | – | – | 27.2 nM | 55.1 nM
UAUAAAUACAUUAACAUGAGGAUCACCCAUGUCAAAAGACAUGAGGAUAUGCAUCCUAAUUGGAUGCAGAAGGCAUGUAUAAUU | 174 nM | 16.9 nM | – | –
UUGAUUAUACAAGGAUAUCAAUUGUAUACAAGUCAUACAUGAGGAUCACCCAUGUUUUAUUUUUUUGAGAAGGUGUAUUGUCAG | 38.9 nM | 24 nM | – | –
CGCUCACAUGAGGAUCACCCAUGUCCUAGGAGGUCAGGAUAUAGCUCGGAUGCGUUGAGGCUAGAAGGGACAGCUG | 259 nM | 84.7 nM | – | –
UUUGACGUCGUAGGAUAUGUAGGAUAUUCCUACAUGAGGAUCACCCAUGUUGACAUGGAAGAAGGACAGAAGGACGAUGUCCAU | 304 nM | 5.56 nM | – | –
GGAUUUACUGAGGAUAUUGCAUUACCCGAUUGAUAAGAAGGCAGAACAUGAGGAUCACCCAUGUGGGUAGUCAA | – | – | 17.4 nM | 16.4 nM
UUUUACGUUUCGUAGCAGUGUCAUCGAGAAGGCCCUGACAUGAGGAUCACCCAUGUUGUUACAUGGGAGGAUAUCGAUGAUUUU | 16.4 nM | 5.21 nM | – | –
UGGAUCAUCGGAGGAUAUCAUGUAUAUACAUGAGGAUCACCCAUGUCGUACGAGAGUACGGAGAUUGAGAAGGCCGAUGAUCCU | 38.8 nM | 14.9 nM | – | –
CAUUAAUUGAUUAUUGAAUAUUUACAGGAUAUGUAACAUGAGGAUCACCCAUGUAAACAUGGAUUACAGAAGGGUAUUUAUAGA | – | – | 37 nM | 26.1 nM
UUCGAGCCAAGGCUCGCGAGUACACAGGAUAUGGAAAGUCACAUGAGGAUCACCCAUGUCCAAAACCAGAAGGGUGAGACUAAG | – | 70.4 nM | – | –
AAAAAACAUGAGGAUCACCCAUGUCUUCGGACGUGAGGAUAUGUACAGACUUCGGUCUGUACAGAAGGCAUGUCAA | 212 nM | 25.9 nM | – | –
CCAGGCUGUGUGAGGAUAUGCUGGUCCUUGGAUCAGCAGAAGGCACAUGAGGAUCACCCAUGUGAGUAGCUUGG | – | – | 16.2 nM | 62.2 nM
CGGUCCCAUGUGAGGAUAUCGGAGCGAAAAUACUGCGAGAAGGUACAUGAGGAUCACCCAUGUCUCCUAUUGCC | – | – | 16.5 nM | 32.5 nM
CGUCUCAUAGGAUAUGCACGGAGGCAGGUCCUUGGCAACACACAUGAGGAUCACCCAUGUAGAAGGAUGCUACG | – | – | 19.4 nM | 30.5 nM
CCUCCACAUGAGGAUCACCCAUGUCAGGAUAUCGUGUGUGCUUUUUCGGUCUUUCGUGCGAGAAGGGACGUCUG | – | – | 27.6 nM | 26.7 nM
UACAGCCGCAUCCCAUCGCUGGAAGAGGAUAUACAUCAUCGCGCACUCACAUGAGGAUCACCCAUGUAGAAGGCUUCCUGGCGG | – | – | 7.94 nM | 25.4 nM

Sequence | apparent Kd [1] | apparent Kd [2] | apparent Kd [3] | apparent Kd [4]
GACGGUGAUGUAGGAUAUACGCUGGAAUACAGCGUAGAAGGACAUGAGGAUCACCCAUGUAAAGUGUCUCCGAAUAACACCGUC | – | – | 35.3 nM | 68.6 nM
CGGUAGGGAGGAUAUCCAAUAUAUGACAUGAGGAUCACCCAUGUUUCCACUCGUACCUCCGGAGAAGGCCCAUCCC | – | – | 19.7 nM | 20.4 nM
AGCCACAGAGGAUAUACAUACAUCCAGUGGUAAAGAAUACUACAUGAGGAUCACCCAUGUAGAAGGCUGUGGCA | – | – | 25.3 nM | 145 nM
UCUUAUCUAGGAUAUCCACCUCCUCACAUGAGGAUCACCCAUGUGCAGAACAACGGUCUCGGAGAAGGAGGUAUUG | – | – | 25.9 nM | 25.3 nM
GCAAUCGCAUGAGGAUAUGCUCGAGUUUAGAGAGCAGAAGGCAUGUCAUAAGACAUGAGGAUCACCCAUGUAGUUAAAAUGGCA | 39.9 nM | 9.42 nM | – | –
AAAAAAAGAUCACAGGAUAUACGAAAAAAAACAUGAGGAUCACCCAUGUAAAAAAAAAAAAAAAAGUAGAAGGGUGAUCCAAAAAA | 160 nM | 279 nM | – | –
UUUUUGAAGCUUCGUUAAUACAGUUAGGAUAUGAGAGACAUGAGGAUCACCCAUGUGCAUGUUGAUUAGAAGGAACAACUAUCU | – | – | 20.1 nM | 17.4 nM
ACAGUUGAAGCAGGAUAUGUACAUGAGGAUCACCCAUGUUGUCUGAGCGACUGGGAGUGCUAGCUACAGAAGGGCUUUACGACC | – | – | 12.9 nM | 77 nM
UUGGGCGUCGUAGGAUAUGUAGGAUAUUCCUACAUGAGGAUCACCCAUGUUGACAUGGAAGAAGGACAGAAGGACGAUGUCCAU | 278 nM | 4.67 nM | – | –
UUGUUAAAUGAAGGAUAUACUUAACAUGAGGAUCACCCAUGUGGUGUUGUGAGUGAGUGAGUUUAGUAGAAGGUCAAUUCUUUU | – | – | 229 nM | 232 nM
GUUUUACAUGAGGAUCACCCAUGUGAGGAUAUAUUGUUAAUAGUGAUAAUUAUUGGUGGUAGAAGGCGCGUGAU | – | – | 46.8 nM | 39.7 nM
AAAUUUUGUCAAGGAUAUGUAUAAUUGAUUUGAAAACAUGAGGAUCACCCAUGUAUAUUGUGGGAACAGAAGGUGAAUAAGUAA | – | – | 209 nM | 190 nM
UUAUGAGCGAUAGGAUAUACUGAGAUUGAAUGGGUAGAAGGAUCAAUUGUGUGGAAGACAUGAGGAUCACCCAUGUUACGGGCC | 104 nM | 337 nM | – | –
UGCAUGUAAGGAUAUGCAACCGGCGCUCAUUCGCCGGUCAAGCAGAAGGUACAUGAGGAUCACCCAUGUGUCCG | – | – | 31.3 nM | 139 nM
CAUUAAUUAAUUAGUUUAUAAAUACAGGAUAUGUUACAUGAGGAUCACCCAUGUUUACAUGGGAUACAGAAGGGUAAAUCAAUA | – | – | 192 nM | 145 nM
AGAGCCGGCACUGAGGAUAUUCAUAUUAAAACAUGAGGAUCACCCAUGUAGGCCAGAAGGCCUUGGGAGAAGGCAGGUCGGCUCU | 407 nM | 29.5 nM | – | –
CAGGUAGACUGAGGAUAUACAUACCAUCAGCUAGUCUAUCUAGCUGUCACAUGAGGAUCACCCAUGUAGAAGGCAGUCUGCCUG | – | – | 30.5 nM | 122 nM
CGUAUGUCAGGAUAUGCGUAAGCCGGUCAGGGCGAGCGGCAGCAGAAGGGACAUGAGGAUCACCCAUGUUCGGG | – | – | 64.6 nM | 47.8 nM
UCAUGCAUAGCGAUAUGAUCGAGAGAUCAUGUCGCUAAAUUUAGAAGGACAUGAGGAUCACCCAUGUAGGAUAUGGGAGCAUGC | 419 nM | 59.3 nM | – | –

Sequence | apparent Kd [1] | apparent Kd [2] | apparent Kd [3] | apparent Kd [4]
GUAGCUAUCGGAGGAUAUUCAUACCGGAAACGGACAUGAGGAUCACCCAUGUGGCGAAAGCCCUGGGAGAAGGCCGAUAGCUAC | 382 nM | 259 nM | – | –
GUGGAGUACGUAGGAUAUGUAGGAUAUUCCUACAUGAGGAUCACCCAUGUUAGCAUGGAAGAAGGACAGAAGGACGUGCUCCAG | 1180 nM | 15 nM | – | –
UUGGACGUCGUAGGAUAUGUAGGAUAUUCCUACAUGAGGAUCACCCAUGUUGACAUGGAAGAAGGACAGAAGGACGCUGUCCAU | 576 nM | 8.85 nM | – | –
AUAGGCCUAGGAUAUACAUGAGGAUCACCCAUGUUAACACUUCAAUCAAGUUAAUAUUGUAGAAGGAGGAAUAA | – | – | 30.4 nM | 29.4 nM
UUUUAGAUCCGAGGAUAUACAAUCCGGAAACGGUACAUGAGGAUCACCCAUGUAGAAGGCGGAUCUACAGGUACUAAAGUAUUU | – | – | 10 nM | 8.84 nM
AUAGUAGAAGUGAGGAUAUCGUAGAUUUUAGGAAACGAGAAGGCACAUGAGGAUCACCCAUGUAAGAUGGAGGU | – | – | 280 nM | 298 nM
UAUAUAUAGUAAGGAUAUGUAAUAAUUUUAUAAACAGAAGGUACUGACAUGAGGAUCACCCAUGUUUUAGUGUGGGCAUGUAGA | – | – | 83.9 nM | 151 nM
GCUCGAUGUGCUGAAAACAUGAGGAUCACCCAUGUAAAUGGUCAGGAUAUUUACGUGCUUUAUGUAGAGAAGGGACCAUCGAGC | 200 nM | 30.9 nM | – | –
AGAGUGACAGGAUAUUGGAUUCCUAACAUGAGGAUCACCCAUGUAGUACGGUACUACUGUCAAGAAGGGUCACUCU | – | – | 75.8 nM | 68.8 nM
ACUUGCUUGCAGAAGGGUGACAUGAGGAUCACCCAUGUAGCGGGCCGGCUUAAAGUCAGCGCGCCACAGGAUAUGCAGGCCUCG | 14.2 nM | 35.1 nM | – | –
CUCUGACAUGAGGAUCACCCAUGUGAGGAUAUGAUGCAGCAGUGGUCUACGCUGUGCAUCAGAAGGCACAUGUG | – | – | 101 nM | 33.4 nM
ACAAGAUCAGGAUAUACAUGAGGAUCACCCAUGUAUUUCAAAAAAAAACUUUCUUUAUGUAGAAGGGAUCUUGU | – | – | 14.7 nM | 13.5 nM
GGACCACAUCAGGAUAUGACUAGCUUCGGCUAGUCAGAAGGGAUGACAUGAGGAUCACCCAUGUGAUCAGGUCC | – | – | 77.5 nM | 127 nM
AAAAUGUAAGGAUAUGGCCGGGACCCAGGGUUUGGACCCGGCUAGAAGGUACAUGAGGAUCACCCAUGUAAGAA | – | – | 16.4 nM | 23 nM
ACAUGAUCAGGAUAUACAUGAGGAUCACCCAUGUAAAUAAAAAAAAAACUUUCUUUAUGUAGAAGGGAUCUUGU | – | – | 21 nM | 30.1 nM
GUAAAGUGAGGAUAUGGUAAAUUAAUUAUUAAUUAAUUAAUCCAGAAGGCACAUGAGGAUCACCCAUGUAUAUG | – | – | 38.2 nM | 61.3 nM
CUCUCACAGUCAGGAUAUGACGCGGAACAUGAGGAUCACCCAUGUGACGUCCCUCCAUGUACCCGUCAGAAGGGAUUAAUGGAC | – | – | 720 nM | 480 nM
GUGUAGCAAGGAUAUACAUGAGGAUCACCCAUGUGAAUAAGAUAGAAUAAGAUAAAGUGUAGAAGGUGUAGUGU | – | – | 35.3 nM | 35.7 nM
